Measurements published in ChEMBL document CHEMBL1121726, “Pyrazolopyrimidine nucleosides. 12. Synthesis and biological activity of certain pyrazolo[3,4-d]pyrimidine nucleosides related to adenosine” (1981).
pIC50: −log10 of the molar value. Activity calls are given as the source filed them. The calls are words filed in the database; no cut-off is given here.

Legend:
L1210 [1] = experiment: Increase in life span of tumor L1210 leukemic mice 1-5 days after 200 mg/kg administered; type: functional, Mus musculus
Procedure, shortened: (§1)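 Mice bearing L1210 or P388 leukemia were injected with drug at the listed dose per injection on the listed days after tumor-cell inoculation. ILS was the percentage increase in life span of treated mice over untreated tumor-bearing controls.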

L1210 [2] = experiment: Toxicity against L1210 leukemic cells 1-5 days after administration of 200 mg/kg of the compound; No higher dose tested; type: functional, organism-based; design: dose 200 mg/kg; conditions: Mus musculus
Procedure, shortened: (§2)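 Mice bearing L1210 or P388 leukemia were injected at the stated dose per injection on the listed days after tumor-cell inoculation. Host toxicity scores whether higher doses on the same schedule caused drug-induced shortening of life span: y = yes, n = no, nt = no higher dose tested.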

L1210 [3] = experiment: In vitro inhibition of growth of L1210 mouse leukemic cells; type: functional; conditions: read-out: ID50 (the source's name)
Procedure, shortened: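 L1210 cells grown in static suspension culture in Fischer's medium for leukemic cells of mice, exposed to a range of test-compound concentrations. Growth rate measured over 3 days.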

L1210 [4] = experiment: Toxicity against L1210 leukemic cells 1 day after administration of 133 mg/kg of the compound; No; type: functional, organism-based; design: dose 133 mg/kg; conditions: Mus musculus; procedure, shortened: as §2
P388 (Mus musculus) = experiment: Increase in life span of tumor P388 leukemic mice 1-9 days after 9.3 mg/kg administered
L1210 [5] = experiment: Increase in life span of tumor L1210 leukemic mice 1 day after 133 mg/kg administered; type: functional, Mus musculus; procedure, shortened: as §1
L1210 [6] = experiment: Number of mice surviving 1 day after 133 mg/kg administered; 1/6; type: functional, Mus musculus
P388 [7] = experiment: Toxicity against P388 leukemic cells 1-9 days after administration of 25 mg/kg of the compound; No; type: functional, organism-based; design: dose 25 mg/kg; conditions: Mus musculus; procedure, shortened: as §2
P388 [8] = experiment: Increase in life span of tumor P388 leukemic mice 1-9 days after 25 mg/kg administered; type: functional, Mus musculus
L1210 [9] = experiment: Toxicity against L1210 leukemic cells 1-5 days after administration of 400 mg/kg of the compound; nt= No higher dose tested; type: functional, organism-based; design: dose 400 mg/kg; conditions: Mus musculus; procedure, shortened: as §2
L1210 [10] = experiment: Increase in life span of tumor L1210 leukemic mice 1-5 days after 400 mg/kg administered; type: functional, Mus musculus; procedure, shortened: as §1
L1210 [11] = experiment: Increase in life span of tumor L1210 leukemic mice 1-5 day after 50 mg/kg administered; type: functional, Mus musculus; procedure, shortened: as §1
L1210 [12] = experiment: […] against L1210 leukemic cells 1-5 days after administration of 50 mg/kg of the compound; Yes; type: functional, organism-based; design: dose 50 mg/kg; conditions: Mus musculus
L1210 [13] = experiment: […] against L1210 leukemic cells 1-5 days after administration of 12.5 mg/kg of the compound; Yes; conditions: Mus musculus
L1210 [14] = experiment: Increase in life span of tumor L1210 leukemic mice 1-5 days after 12.5 mg/kg administered; type: functional, Mus musculus; procedure, shortened: as §1
L1210 [15] = experiment: […] against L1210 leukemic cells 1-5 days after administration of 400 mg/kg of the compound; No higher dose tested; type: functional, organism-based; design: dose 400 mg/kg; conditions: Mus musculus
L1210 [16] = experiment: Increase in life span of tumor L1210 leukemic mice 1-5 day after 400 mg/kg administered; type: functional, Mus musculus; procedure, shortened: as §1
L1210 [17] = experiment: […] against L1210 leukemic cells 1-5 days after administration of 100 mg/kg of the compound; Yes; type: functional, organism-based; design: dose 100 mg/kg; conditions: Mus musculus
L1210 [18] = experiment: Increase in life span of tumor L1210 leukemic mice 1-5 days after 100 mg/kg administered; type: functional; conditions: Mus musculus; procedure, shortened: as §1
L1210 [19] = experiment: Toxicity against L1210 leukemic cells 1-9 days after administration of 100 mg/kg of the compound; nt= No higher dose tested; type: functional, organism-based; design: dose 100 mg/kg; conditions: Mus musculus; procedure, shortened: as §2
L1210 [20] = experiment: Increase in life span of tumor L1210 leukemic mice 1-9 days after 100 mg/kg administered; type: functional, Mus musculus; procedure, shortened: as §1
L1210 [21] = experiment: Increase in life span of tumor L1210 leukemic mice 1-9 days after 400 mg/kg administered; type: functional, Mus musculus; procedure, shortened: as §1
L1210 [22] = experiment: […] against L1210 leukemic cells 1-9 days after administration of 400 mg/kg of the compound; No higher dose tested; type: functional, organism-based; design: dose 400 mg/kg; conditions: Mus musculus
L1210 [23] = experiment: Toxicity against L1210 leukemic cells 1-9 days after administration of 400 mg/kg of the compound; No higher dose tested; type: functional, organism-based; design: dose 400 mg/kg; conditions: Mus musculus; procedure, shortened: as §2
P388 [24] = experiment: Increase in life span of tumor P388 leukemic mice 1-9 days after 40 mg/kg administered; type: functional, Mus musculus; procedure, shortened: as §1
L1210 [25] = experiment: Toxicity against L1210 leukemic cells 1-5 days after administration of 25 mg/kg of the compound; Yes; type: functional, organism-based; design: dose 25 mg/kg; conditions: Mus musculus; procedure, shortened: as §2
L1210 [26] = experiment: Number of mice surviving 1 day after 25 mg/kg administered; 2/12; type: functional, Mus musculus
P388 [27] = experiment: Toxicity against P388 leukemic cells 1-9 days after administration of 40 mg/kg of the compound; Yes; type: functional, organism-based; design: dose 40 mg/kg; conditions: Mus musculus
Procedure, shortened: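 Host toxicity was scored in leukemia-bearing mice as drug-induced shortening of life span when higher doses were given on the same schedule: y = yes, n = no, nt = no higher dose tested.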

L1210 [28] = experiment: Increase in life span of tumor L1210 leukemic mice 1-5 days after 25 mg/kg administered; type: functional, Mus musculus; procedure, shortened: as §1
L1210 [29] = experiment: Increase in life span of tumor L1210 leukemic mice 1-9 day after 200 mg/kg administered; type: functional, Mus musculus; procedure, shortened: as §1
L1210 [30] = experiment: Toxicity against L1210 leukemic cells 1-9 days after administration of 200 mg/kg of the compound; Yes; type: functional, organism-based; design: dose 200 mg/kg; conditions: Mus musculus; procedure, shortened: as §2

## CN(C)c1ncnc2c1cnn2C1O[C@H](CO)[C@@H](O)[C@H]1O (stereo partly drawn)
L1210 [1]
  ILS: 0
L1210 [2]
  Toxicity: No higher dose tested

## Nc1ncnc2c1ncn2[C@@H]1O[C@H](CO)[C@@H](O)[C@H]1O [ADENOSINE]
L1210 [3]
  pIC50: 6.40
L1210 [4]
  Toxicity: Not toxic
P388 (Mus musculus)
  ILS: 24
L1210 [5]
  ILS: 48
L1210 [6]
  Cures: 1
P388 [7]
  Toxicity: Not toxic
P388 [8]
  ILS: 54

## OC[C@H]1OC(n2ncc3c(S)ncnc32)[C@H](O)[C@@H]1O (stereo partly drawn)
L1210 [9]
  Toxicity: No higher dose tested
L1210 [10]
  ILS: -6

## CN(C)/C=N/c1ncnc2c1cnn2C1O[C@H](CO)[C@@H](O)[C@H]1O (stereo partly drawn)
L1210 [3]
  pIC50: 6.22
L1210 [11]
  ILS: 12
L1210 [12]
  Toxicity: Active

## OC[C@H]1OC(n2ncc3c(NO)ncnc32)[C@H](O)[C@@H]1O (stereo partly drawn)
L1210 [3]
  pIC50: 5.00
L1210 [13]
  Toxicity: Active
L1210 [14]
  ILS: 14

## COc1ncnc2c1cnn2C1O[C@H](CO)[C@@H](O)[C@H]1O (stereo partly drawn)
L1210 [15]
  Toxicity: No higher dose tested
L1210 [16]
  ILS: 12

## C=CCSc1ncnc2c1cnn2C1O[C@H](CO)[C@@H](O)[C@H]1O (stereo partly drawn)
L1210 [17]
  Toxicity: Active
L1210 [18]
  ILS at 100 mg/kg: 2%

## N#Cc1nn(C2O[C@H](CO)[C@@H](O)[C@H]2O)c2ncnc(N)c12 (stereo partly drawn)
L1210 [3]
  pIC50: 7.10
L1210 [19]
  Toxicity: No higher dose tested
L1210 [20]
  ILS: 27

## OC[C@H]1OC(n2ncc3c(N/N=C/c4ccc(N(CCCl)CCCl)cc4)ncnc32)[C@H](O)[C@@H]1O (stereo partly drawn)
L1210 [3]
  pIC50: ~5.00
L1210 [21]
  ILS: -7
L1210 [22]
  Toxicity: No higher dose tested

## OC[C@H]1OC(n2ncc3c(NCc4ccco4)ncnc32)[C@H](O)[C@@H]1O (stereo partly drawn)
L1210 [3]
  pIC50: < 4.00
L1210 [21]
  ILS: 6
L1210 [23]
  Toxicity: No higher dose tested

## N=C(N)c1nn(C2O[C@H](CO)[C@@H](O)[C@H]2O)c2ncnc(N)c12 (stereo partly drawn)
P388 [24]
  ILS: 29
L1210 [25]
  Toxicity: Active
L1210 [26]
  Cures: 2
P388 [27]
  Toxicity: Active
L1210 [28]
  ILS: 98

## OC[C@H]1OC(n2ncc3cncnc32)[C@H](O)[C@@H]1O (stereo partly drawn)
L1210 [3]
  pIC50: < 4.00
L1210 [29]
  ILS: -3
L1210 [30]
  Toxicity: Active
